Assay results reported in BindingDB's records for doi:10.1021/jm980077m (New York University Medical Center, 1998).
“And” between values parts separate entries of the source, which are not always exact repeats. Equal values may be shown once.

Biological target: T1, Alpha-1D adrenergic receptor (Homo sapiens, UniProt P25100)
T1 sequence (P25100 whole entry): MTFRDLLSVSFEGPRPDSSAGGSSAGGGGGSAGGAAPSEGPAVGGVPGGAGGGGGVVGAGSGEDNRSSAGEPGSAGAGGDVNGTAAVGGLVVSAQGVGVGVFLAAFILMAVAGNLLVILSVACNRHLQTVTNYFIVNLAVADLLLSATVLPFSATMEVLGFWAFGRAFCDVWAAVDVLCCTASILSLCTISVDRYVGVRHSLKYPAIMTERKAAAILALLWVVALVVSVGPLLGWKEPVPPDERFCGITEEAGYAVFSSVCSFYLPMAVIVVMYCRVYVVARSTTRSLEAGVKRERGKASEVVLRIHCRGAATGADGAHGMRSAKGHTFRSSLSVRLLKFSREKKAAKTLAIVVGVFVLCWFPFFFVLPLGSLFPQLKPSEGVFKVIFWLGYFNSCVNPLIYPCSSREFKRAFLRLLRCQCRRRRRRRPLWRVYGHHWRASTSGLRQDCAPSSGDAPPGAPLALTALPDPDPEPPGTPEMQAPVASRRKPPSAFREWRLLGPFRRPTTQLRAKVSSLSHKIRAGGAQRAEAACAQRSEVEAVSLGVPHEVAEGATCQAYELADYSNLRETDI
Experiment: Binding affinity determined by displacement of [3H]prazosin from alpha-1D adrenergic receptor
Method in brief: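 Radioligand displacement binding with [3H]prazosin at the alpha-1d adrenoceptor. Incubation ran 30 min, with 4 h used for one earlier reference compound. Results were expressed as pKi.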

`CC1=NC(C)=C(C(=O)NCCCN2CCC(c3ccccc3)(c3ccccc3)CC2)C(c2ccc([N+](=O)[O-])cc2)C1C(N)=O` (stereo unspecified) [2,6-Dimethyl-4-(4-nitro-phenyl)-1,4-dihydro-pyridine-3,5-dicarboxylic acid 3-amide 5-{[3-(4,4-diphenyl-piperidin-1-yl)-propyl]-amide}] was tested, and the Ki was 224 nM and 223 nM.
